Test results reported in ChEMBL document CHEMBL1144871, “Synthesis of substituted 6-anilinouracils and their inhibition of DNA polymerase IIIC and Gram-positive bacterial growth” (J Med Chem, 2003).
≈ marks a conversion by molar mass, not a printed value.

Columns and labels:
Enterococcus faecium = assay: Antibacterial activity against Enterococcus faecium was determined; assay type: functional, enterococcus fecium
How it was run: (§1)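 Broth microdilution MIC. Log-phase cultures grown in Luria broth; wells seeded from stocks at (3-7) × 10⁵ CFU/mL. DMSO stocks diluted 2-fold to five concentrations, 20 to 1.25 µg/mL, plus untreated control; 1% DMSO final in all wells. Duplicate assays, 37 °C for 16 to 24 h, growth read as OD600. MIC taken as lowest concentration preventing growth, averaged.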

Escherichia coli = assay: Antibacterial activity against Escherichia coli was determined; assay type: functional; how it was run: as §1
Enterococcus faecalis [1] = assay: Antibacterial activity against vancomycin-resistant strain of Enterococcus faecalis(VRE) was determined; assay type: functional
How it was run: (§2)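 MIC by broth microdilution. Log-phase cultures in Luria broth, seeded at (3-7) × 10⁵ CFU/mL stocks. Compound from DMSO stock, 2-fold serial dilutions giving five concentrations from 20 to 1.25 µg/mL, final 1% DMSO, with untreated and DMSO controls. Duplicate assays, 37 °C for 16 to 24 h, growth read as OD 600 nm. MIC is the averaged lowest concentration preventing growth.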

Staphylococcus aureus [2] = assay: Antibacterial activity against Staphylococcus aureus(smith) was determined; assay type: functional
Staphylococcus aureus [3] = assay: Antibacterial activity against methicillin-resistant strain of Staphylococcus aureus(MRSA B42876) was determined; assay type: functional; how it was run: as §2
Enterococcus faecalis [4] = assay: Antibacterial activity against Enterococcus faecalis was determined; assay type: functional; how it was run: as §2
[5] = target: DNA polymerase III PolC-type (Bacillus subtilis (strain 168), UniProt P13267); assay: Inhibitory activity against DNA polymerase IIIC from Bacillus subtilis was determined
How it was run: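 Homogeneous recombinant B. subtilis pol IIIC, 0.025-0.06 units, added to buffered Mg²⁺/DTT/glycerol mix with dATP, dCTP, dTTP, [³H]dTTP and activated calf thymus DNA, no dGTP ("truncated" assay). Compound serial dilutions in DMSO added before enzyme. 10 min at 30 °C, TCA-pyrophosphate stop, acid-precipitated DNA filtered and scintillation counted. Apparent Ki read directly; duplicates.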

Staphylococcus aureus [6] = assay: Antibacterial activity against Staphylococcus aureus was determined; assay type: functional
Bacillus subtilis = assay: Antibacterial activity against Bacillus subtilis was determined; assay type: functional

Chain of DNA polymerase III PolC-type (P13267 whole entry, the tested form may be a part): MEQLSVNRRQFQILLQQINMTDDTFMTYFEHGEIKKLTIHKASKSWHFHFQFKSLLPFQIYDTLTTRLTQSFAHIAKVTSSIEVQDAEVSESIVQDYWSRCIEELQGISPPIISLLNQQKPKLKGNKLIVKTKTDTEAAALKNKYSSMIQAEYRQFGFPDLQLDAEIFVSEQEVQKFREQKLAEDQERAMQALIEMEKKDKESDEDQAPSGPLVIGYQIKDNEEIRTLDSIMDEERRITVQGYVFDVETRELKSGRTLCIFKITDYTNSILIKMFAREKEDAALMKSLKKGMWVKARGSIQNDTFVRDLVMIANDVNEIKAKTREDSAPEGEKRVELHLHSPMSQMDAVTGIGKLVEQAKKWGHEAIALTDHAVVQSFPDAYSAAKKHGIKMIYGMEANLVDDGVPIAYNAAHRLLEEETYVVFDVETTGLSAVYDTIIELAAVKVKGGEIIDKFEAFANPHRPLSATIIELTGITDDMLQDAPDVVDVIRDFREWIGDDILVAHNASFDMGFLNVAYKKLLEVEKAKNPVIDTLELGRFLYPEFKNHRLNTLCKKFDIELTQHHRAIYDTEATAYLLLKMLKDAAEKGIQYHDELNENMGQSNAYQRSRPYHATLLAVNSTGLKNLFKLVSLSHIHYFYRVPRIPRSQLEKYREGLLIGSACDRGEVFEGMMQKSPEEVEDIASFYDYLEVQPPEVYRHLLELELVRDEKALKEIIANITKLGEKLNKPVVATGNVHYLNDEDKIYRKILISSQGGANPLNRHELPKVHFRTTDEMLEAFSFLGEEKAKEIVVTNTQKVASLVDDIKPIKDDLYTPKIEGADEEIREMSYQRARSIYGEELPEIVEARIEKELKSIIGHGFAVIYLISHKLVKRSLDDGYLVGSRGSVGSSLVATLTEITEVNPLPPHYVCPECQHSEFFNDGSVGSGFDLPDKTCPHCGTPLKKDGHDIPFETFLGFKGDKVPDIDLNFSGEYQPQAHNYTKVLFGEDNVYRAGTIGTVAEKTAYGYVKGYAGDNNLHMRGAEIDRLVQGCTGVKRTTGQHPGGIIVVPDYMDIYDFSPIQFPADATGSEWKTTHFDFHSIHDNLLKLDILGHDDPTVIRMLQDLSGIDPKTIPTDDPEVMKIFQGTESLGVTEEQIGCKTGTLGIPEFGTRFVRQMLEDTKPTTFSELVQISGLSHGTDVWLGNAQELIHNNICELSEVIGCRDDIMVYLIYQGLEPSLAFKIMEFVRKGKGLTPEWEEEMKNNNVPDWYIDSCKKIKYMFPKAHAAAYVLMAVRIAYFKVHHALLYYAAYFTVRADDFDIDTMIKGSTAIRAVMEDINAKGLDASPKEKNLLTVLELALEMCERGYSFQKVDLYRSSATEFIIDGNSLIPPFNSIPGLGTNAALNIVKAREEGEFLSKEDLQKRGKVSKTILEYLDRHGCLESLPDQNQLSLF

SMILES	MIC (Enterococcus faecium)	MIC (Escherichia coli)	MIC (Enterococcus faecalis [1])	MIC (Staphylococcus aureus [2])	MIC (Staphylococcus aureus [3])	MIC (Enterococcus faecalis [4])	Ki [5]	MIC (Staphylococcus aureus [6])	MIC (Bacillus subtilis)
CCc1cc(Nc2cc(=O)n(CCCCN3CCC(O)(c4ccc(Cl)c(C(F)(F)F)c4)CC3)c(=O)[nH]2)ccc1C	2.5 µg/mL (≈ 4.32 µM)	> 20 µg/mL	2.5 µg/mL (≈ 4.32 µM)						
CCc1cc(Nc2cc(=O)n(CCCCN3CCN(C(=O)c4ccco4)CC3)c(=O)[nH]2)ccc1C	10 µg/mL (≈ 20.9 µM)	> 20 µg/mL	10 µg/mL (≈ 20.9 µM)	5 µg/mL (≈ 10.4 µM)	20 µg/mL (≈ 41.7 µM)	5 µg/mL (≈ 10.4 µM)			
CCc1cc(Nc2cc(=O)n(CCCCO)c(=O)[nH]2)ccc1C	2.5 µg/mL (≈ 7.88 µM)	> 20 µg/mL	2.5 µg/mL (≈ 7.88 µM)				63 nM		
COCCCCn1c(=O)cc(Nc2ccc(C)c(CSC#N)c2)[nH]c1=O	> 20 µg/mL	> 20 µg/mL		> 20 µg/mL		> 20 µg/mL	60 nM	> 20 µg/mL	> 20 µg/mL
COCCCCn1c(=O)cc(Nc2ccc(C)c(Br)c2)[nH]c1=O	5 µg/mL (≈ 13.1 µM)	> 20 µg/mL	2.5 µg/mL (≈ 6.54 µM)	2.5 µg/mL (≈ 6.54 µM)	5 µg/mL (≈ 13.1 µM)	5 µg/mL (≈ 13.1 µM)	129 nM	5 µg/mL (≈ 13.1 µM)	2.5 µg/mL (≈ 6.54 µM)
COCCCCn1c(=O)cc(Nc2ccc(C)c(CS)c2)[nH]c1=O	> 20 µg/mL	> 20 µg/mL		> 20 µg/mL		> 20 µg/mL	180 nM	> 20 µg/mL	> 20 µg/mL
CCc1cc(Nc2cc(=O)n(CCCCN3CCSCC3)c(=O)[nH]2)ccc1C	5 µg/mL (≈ 12.4 µM)	> 20 µg/mL	5 µg/mL (≈ 12.4 µM)		20 µg/mL (≈ 49.7 µM)	5 µg/mL (≈ 12.4 µM)		20 µg/mL (≈ 49.7 µM)	
C=Cc1cc(Nc2cc(=O)n(CCCCOC)c(=O)[nH]2)ccc1C	5 µg/mL (≈ 15.2 µM)	> 20 µg/mL	10 µg/mL (≈ 30.4 µM)	5 µg/mL (≈ 15.2 µM)	10 µg/mL (≈ 30.4 µM)	10 µg/mL (≈ 30.4 µM)	560 nM	5 µg/mL (≈ 15.2 µM)	< 1.25 µg/mL
COCCCCn1c(=O)cc(Nc2ccc(C)c(CO)c2)[nH]c1=O	> 20 µg/mL	> 20 µg/mL		> 20 µg/mL		> 20 µg/mL	20000 nM	> 20 µg/mL	> 20 µg/mL
COCCCCn1c(=O)cc(Nc2ccc(C)c(C(C)=O)c2)[nH]c1=O	> 20 µg/mL	> 20 µg/mL		> 20 µg/mL		> 20 µg/mL	3260 nM	> 20 µg/mL	> 20 µg/mL
CCc1cc(Nc2cc(=O)n(CCCCN)c(=O)[nH]2)ccc1C.Cl		> 20 µg/mL					62 nM		
COCCCCn1c(=O)cc(Nc2ccc(C)c(C(C)Cl)c2)[nH]c1=O (centres undefined)	> 20 µg/mL	> 20 µg/mL		> 20 µg/mL		> 20 µg/mL	6470 nM	> 20 µg/mL	> 20 µg/mL
CCc1cc(Nc2cc(=O)n(CCCCN3CCN(c4ccc(F)cc4)CC3)c(=O)[nH]2)ccc1C	5 µg/mL (≈ 10.4 µM)	> 20 µg/mL	5 µg/mL (≈ 10.4 µM)		20 µg/mL (≈ 41.7 µM)	10 µg/mL (≈ 20.9 µM)		10 µg/mL (≈ 20.9 µM)	
COCCCCn1c(=O)cc(Nc2ccc(C)c(I)c2)[nH]c1=O	10 µg/mL (≈ 23.3 µM)	> 20 µg/mL	5 µg/mL (≈ 11.6 µM)	5 µg/mL (≈ 11.6 µM)	5 µg/mL (≈ 11.6 µM)	10 µg/mL (≈ 23.3 µM)	310 nM	10 µg/mL (≈ 23.3 µM)	5 µg/mL (≈ 11.6 µM)
CCc1cc(Nc2cc(=O)n(CCCCN3CCNCC3)c(=O)[nH]2)ccc1C.Cl.Cl	> 20 µg/mL	> 20 µg/mL		> 20 µg/mL		> 20 µg/mL	30 nM	> 20 µg/mL	20 µg/mL
C=C(C)c1cc(Nc2cc(=O)n(CCCCOC)c(=O)[nH]2)ccc1C	20 µg/mL (≈ 58.2 µM)	> 20 µg/mL	20 µg/mL (≈ 58.2 µM)	10 µg/mL (≈ 29.1 µM)	> 20 µg/mL	20 µg/mL (≈ 58.2 µM)	565 nM	20 µg/mL (≈ 58.2 µM)	2.5 µg/mL (≈ 7.28 µM)
CCOC(=O)CC1CN(CCCCn2c(=O)cc(Nc3ccc(C)c(CC)c3)[nH]c2=O)CCO1 (centres undefined)	10 µg/mL (≈ 21.2 µM)	> 20 µg/mL		20 µg/mL (≈ 42.3 µM)	20 µg/mL (≈ 42.3 µM)	> 20 µg/mL	26 nM	20 µg/mL (≈ 42.3 µM)	5 µg/mL (≈ 10.6 µM)
CCc1cc(Nc2cc(=O)n(CCCCN3CCOCC3)c(=O)[nH]2)ccc1C		> 20 µg/mL							
